Jurkat NFkB inh: lowers PMA/ionomycin-induced NF-kB signal in Jurkat cells; PMA/ionomycin-induced NF-kB luciferase reporter, luminescence; inhibition, % at 4 µM; 330,000 tested, 0.53% active; in the data active = inhibition above about 50%
697 NFkB inh: inhibitors of the PMA/ionomycin-induced NF-kB reporter in 697 B cells | 697 B-cell NF-kB luciferase reporter, 16 h | inhibition, % at 4 µM | 330,000 tested, 0.33% active | AID 435022; in the data active = inhibition above about 35%
HSF1 activator: increases HSF-1 driven luciferase reporter signal | NIH3T3-HGL HSF-1 luciferase reporter, MG132, 8 h; 100% = twice DMSO control signal | activation, % at 9 µM | 300,000 tested, 1.7% active | AID 504408;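 active = mean replicate activation of at least 50% with a set share of replicates each reaching 50%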;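 also: 0% = median of the neutral control wells and 100% = twice that signal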
GPR7 antagonist: antagonists of human GPR7 (neuropeptides B/W receptor 1) | P48145 | GPR7-expressing cells, fluorescence antagonist assay | inhibition, % at 4.4 µM | 290,000 tested, 1.1% active; in the data active = inhibition above about 16%, passing the limit was not always enough;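 also: cells stimulated with the agonist NPW; 0% = agonist with vehicle and 100% = vehicle without agonist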
Target sequence (P48145 whole entry, looked up): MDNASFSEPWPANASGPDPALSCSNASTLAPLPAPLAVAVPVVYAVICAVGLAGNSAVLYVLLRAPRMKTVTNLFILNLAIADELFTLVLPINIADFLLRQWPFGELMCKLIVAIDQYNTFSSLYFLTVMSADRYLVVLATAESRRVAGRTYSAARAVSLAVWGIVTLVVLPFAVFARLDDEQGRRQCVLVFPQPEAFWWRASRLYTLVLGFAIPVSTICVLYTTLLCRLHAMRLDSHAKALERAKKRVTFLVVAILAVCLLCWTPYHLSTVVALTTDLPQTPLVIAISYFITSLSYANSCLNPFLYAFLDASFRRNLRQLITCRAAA
HSF1 inhib: HSF1 inhibition; activity change, negative = inhibition, % at 7.5 µM (by protocol); 300,000 tested, 0.77% active; NIH3T3-HGL HSE-luciferase, MG132-induced, luminescence 8 h; hits give low values;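 active = more than half of replicate wells show activity change below -50%, luminescence cut by over half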;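 also: luciferase reports HSF-1 transcriptional activity via heat shock element; 0% = median of DMSO wells and -100% = zero luminescence signal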
T cruzi inh: T. cruzi replication inhibition; 300,000 tested, 1.4% active; inhibition, % (concentration not given with the values); T. cruzi beta-gal in NIH3T3, luminescence, 90 h;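 active = mean inhibition across valid replicates above about 55%, limit read from the data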;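 also: signal also drops with host cell toxicity which is not excluded here; 0% = plate median of DMSO wells and 100% = zero luminescence signal; higher percent means less beta-gal luminescence so fewer parasites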
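compound dosing = single 50 nL compound addition per well in DMSO | material = NIH/3T3 host cells with β-galactosidase reporter T. cruzi | input = 5,000 host fibroblasts per well | timing = ≥90 h infection period, 3 h prior cell attachment | read-out basis = percent inhibition of parasite-derived β-gal signal | detection = GalScreen β-gal luminescence, detergent lysis, 60 min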
GPR7 antag conf: confirmation of human GPR7 antagonists; shares compounds with GPR7 antagonist; GPR7-expressing cells, calcium fluorescence antagonist mode; inhibition, % at 4.4 µM; 2,400 tested, 52% active; AID 1952; in the data active = inhibition above about 24%;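 also: stimulated with the GPR7 agonist NPW; 0% = agonist plus vehicle and 100% = vehicle alone without agonist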
MCHR1 antag: MCHR1 (human) antagonism in GPR7 counter-screen; shares compounds with GPR7 antagonist; MCHR1-expressing cells, fluorescence antagonist assay; inhibition, % at 4.4 µM; 2,400 tested, 62% active; in the data active = inhibition above about 22%;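 also: 0% = vehicle with agonist and 100% = vehicle without agonist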
* marks the source's active call; other numbers are inactive results; · = not tested or not shown. Rows were chosen to be rich in hits. Some 4.8% of all compounds tested hit in one or more screens of this group.

SMILES | Jurkat NFkB inh | 697 NFkB inh | HSF1 activator | GPR7 antagonist | HSF1 inhib | T cruzi inh | GPR7 antag conf | MCHR1 antag
COc1ccc(CCN=C(NS(=O)(=O)c2ccc(Cl)cc2)c2ccccc2)cc1 | -16 | -20 | 9 | -7 | -8 | -1 | · | ·
O=C1NC(=S)S/C1=C/c1ccc(OC(=O)c2ccco2)cc1 | 18 | -11 | 55* | 28* | 19 | -11 | 16 | 23*
Brc1cccc(OCCn2ccnc2)c1 | -5 | 8 | 0 | 24* | -3 | -9 | 9 | 2
Cc1c(Cl)cccc1NC(=S)N(Cc1cccs1)C1CCCC1 | 2 | 2 | 4 | 23* | 3 | -15 | -2 | 27*
O=C(OCc1ccccc1)/C(=C/c1cccc2ccccc12)NC(=O)c1ccccc1 | 10 | 7 | 8 | -5 | 2 | 10 | · | ·
COC(=O)CSc1nnc(-c2ccc(S(=O)(=O)NCc3cccs3)cc2)o1 | 1 | 9 | · | 22* | · | 0 | 58* | 38*
c1cncc(-c2nc3ccccc3s2)c1 | -57 | -49 | 33 | -1 | 20 | -4 | · | ·
COc1ccc(/C=C2/CC/C(=C\c3ccc(OC)c(OC)c3OC)C2=O)c(OC)c1OC | -11 | -13 | 31 | 23* | 17 | 21 | -1 | 67*
CCN1CCN(c2ccc(S(=O)(=O)N3CCCCC3)cc2NC(=O)COc2ccc(Cl)c(C)c2)CC1 | -5 | -5 | -5 | 23* | 0 | 39 | 51* | 43*
COc1c(C(=O)Nc2ccc(Cc3ccncc3)cc2)ccc2ccccc12 | 14 | -19 | 6 | 5 | 6 | 13 | · | ·
Clc1ccccc1CSc1ncn(-c2ccccc2)n1 | -72 | -55 | 67* | -18 | 42 | -1 | · | ·
CC(C(=O)N1CCN(c2ccc([N+](=O)[O-])cc2)CC1)N1C(=O)C2CC=CCC2C1=O (stereo not drawn) | 2 | 1 | 16 | -3 | -1 | 2 | · | ·
COc1ccc(NC(=S)Nc2ccccc2)cn1 | -32 | -38 | 4 | -6 | 8 | -7 | · | ·
CC(=O)/C(N=Nc1c(C)n(C)n(-c2ccccc2)c1=O)=C(\C)O | -24 | -19 | 22 | 28* | 11 | -12 | 0 | -4
CN(C)C(=O)c1cc2cc([N+](=O)[O-])ccc2s1 | -4 | -1 | 3 | 26* | 0 | -4 | -13 | 12
CCOC(=O)CSc1nnc(-c2ccc(S(=O)(=O)NCc3cccs3)cc2)o1 | 16 | 17 | -11 | 40* | 0 | 9 | 38* | 19
O=C(c1ccc(Br)cc1)C(CN1CCOCC1)c1ccccc1 (stereo not drawn) | 33 | -89 | 36 | 67* | 13 | 19 | 59* | 86*
CN1C(=O)C(/C(N)=N/NC(=O)c2ccccc2)C2CC1(C)Oc1ccccc12 (stereo not drawn) | 2 | 0 | 5 | 99* | -2 | -13 | 9 | -3
CSCCC(NC(=O)COc1ccccc1)C(=O)N1CC(C)OC(C)C1 (stereo not drawn) | 8 | -8 | · | · | · | · | · | ·
O=C(C[N+]1(CC#Cc2ccccc2)CCCCC1)c1ccccc1 | -11 | -4 | -4 | 5 | -1 | 22 | · | ·
COc1ccc(C(OCC(O)CNCCc2ccccc2)c2ccc(OC)cc2)cc1 (stereo not drawn) | · | · | 6 | 61* | 7 | 18 | 35* | 53*
Cc1cc(C)cc(OCC(=O)OCC(=O)Nc2cc(S(=O)(=O)N3CCOCC3)ccc2Cl)c1 | 5 | 13 | · | · | · | · | · | ·
CC(C)C[C@H]1CN=C(Nc2ccccc2)N1CC1CCC(C)CC1 (stereo partly drawn) | 18 | -1 | -9 | 33* | 5 | 23 | 30* | 22*
Cc1nn(C)cc1/C=N\NC(=O)Cc1ccc([N+](=O)[O-])cc1 | -9 | -8 | 16 | 24* | -3 | -12 | -1 | 18
OC(CNCc1ccc(Cl)cc1)(c1ccccc1)c1ccc(F)cc1 (stereo not drawn) | -3 | 3 | 27 | 2 | 23 | 31 | · | ·
SMILES | Jurkat NFkB inh | 697 NFkB inh | HSF1 activator | GPR7 antagonist | HSF1 inhib | T cruzi inh | GPR7 antag conf | MCHR1 antag
CC(=O)Nc1sc2c(c1C#N)CCCC2 | -17 | 8 | 12 | -4 | -3 | -22 | · | ·
CSCCC(NC(=O)c1ccccc1)C(=O)N1CC=C(c2ccccc2)CC1 (stereo not drawn) | 17 | -40 | 18 | 19 | 2 | 24 | · | ·
Cc1ccc(S(=O)(=O)N2CCOCC2)cc1NC(=O)CN1CCC(Cc2ccccc2)CC1 | 19 | -12 | 45 | 37* | 8 | 49 | 25* | 38*
COc1ccccc1-c1ccc(SCc2cccc(C)c2)nn1 | 1 | 5 | 15 | 64* | -5 | 28 | 41* | 74*
Cc1nnc(N2C(=O)c3cccc4c([N+](=O)[O-])ccc(c34)C2=O)s1 | 11 | 19 | 40 | 28* | 36 | -33 | 33* | 51*
Cc1ccc2[nH]cc(CCNS(=O)(=O)c3ccc(F)cc3)c2c1 | -1 | -12 | -6 | -6 | 1 | -9 | · | ·
CC(=O)Nc1ccc(NC(=O)c2ccc(C)c(S(=O)(=O)Nc3cccc(C)c3)c2)cc1 | 1 | -9 | -3 | -5 | -1 | 4 | · | ·
NC(=O)CCCn1c(C(=O)c2ccc(Cl)cc2)c2ccc([N+](=O)[O-])cc2[n+]1[O-] | 7 | -158 | 20 | · | 8 | 37 | · | ·
Cc1ccc(NC2=NC(c3ccc(O)cc3)n3c(nc(C)cc3=O)N2)cc1 (stereo not drawn) | 9 | 18 | 1 | 3 | -5 | -8 | · | ·
CN(C)CCCNc1cc(C(C)(C)C)nc2c(-c3ccccc3)cnn12 | 4 | -111 | -9 | 67* | -7 | 56* | 66* | 67*
COC(=O)/C(=C/c1ccco1)NC(=O)c1ccco1 | 6 | 11 | -6 | 100* | -4 | -1 | 0 | 8
OC(COc1ccc(F)cc1Cl)CN1CCC(Cc2ccccc2)CC1 (stereo not drawn) | 5 | 6 | 14 | 42* | 0 | 63* | 21 | 43*
COc1cc(/C=N/NC(=O)c2ccccc2NS(=O)(=O)c2cccs2)ccc1O | 1 | 2 | · | · | · | · | · | ·
CCOC(=O)c1cccc(NC(=O)Nc2ccc(OCC)cc2)c1 | -25 | -54 | 16 | -8 | -3 | 20 | · | ·
CCCN=C1N(CC)C[C@@H]2[C@@H]3C(=O)N(C)C(=O)[C@@H]3[C@](C)(C(=O)OC)N12 | · | -20 | · | · | · | · | · | ·

Source: PubChem
